Source: ChEMBL document CHEMBL2040715, “Discovery of a Potent HIV Integrase Inhibitor that Leads to a Prodrug with Significant anti-HIV Activity” (ACS Med Chem Lett, 2011)

Columns and labels:
[1] = system: Human immunodeficiency virus 1; test: Antiviral activity against HIV1 infected in MAGI cells by beta-galactosidase reporter gene assay; format: functional, organism-based; conditions: Human immunodeficiency virus 1, MAGI
In short: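 HIV-1 infection of MAGI cells, with raltegravir as the MOI-sensitive positive control validating each run. EC50 and EC90 were determined.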

[2] = system: Human immunodeficiency virus 1; test: Antiviral activity against HIV1 infected in human MT4 cells; conditions: Human immunodeficiency virus 1, MT4
[3] = target: Human immunodeficiency virus type 1 integrase (Human immunodeficiency virus 1, UniProt Q7ZJM1); test: Inhibition of HIV1 integrase-mediated strand transfer
[4] = Cytotoxicity against PBMC; format: cell-based; conditions: human
[5] = Cytotoxicity against human MAGI cells by MTS assay; format: cell-based
[6] = Therapeutic index, ratio of CC50 for human MAGI cells to EC50 for HIV1; format: cell-based

Chain of Human immunodeficiency virus type 1 integrase (Q7ZJM1 whole entry): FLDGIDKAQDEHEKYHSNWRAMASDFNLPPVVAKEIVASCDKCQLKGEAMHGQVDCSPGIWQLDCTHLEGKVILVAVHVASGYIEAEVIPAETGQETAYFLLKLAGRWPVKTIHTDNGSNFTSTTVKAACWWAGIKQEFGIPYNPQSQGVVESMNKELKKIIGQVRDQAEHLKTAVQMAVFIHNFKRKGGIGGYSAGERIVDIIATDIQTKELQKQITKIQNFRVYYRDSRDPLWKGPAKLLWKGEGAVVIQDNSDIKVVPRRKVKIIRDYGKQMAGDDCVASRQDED

Structure (SMILES) | EC50 [1] | further results
O=C(O)/C(O)=C/C(=O)c1cc(Cc2ccccc2)cn(Cc2ccc(F)cc2F)c1=O | 600 nM | 
O=C(O)/C(O)=C/C(=O)c1cc(Cc2ccccc2F)cn(Cc2ccc(F)cc2)c1=O | 800 nM | 
O=C(O)/C(O)=C/C(=O)c1cc(Cc2ccc(F)c(Cl)c2)cn(Cc2ccc(F)c(Cl)c2)c1=O | 2400 nM | 
Cc1ccc(Cn2cc(Cc3cccc(Cl)c3)cc(C(=O)/C=C(\O)C(=O)O)c2=O)cc1 | 2500 nM | 
O=C(O)/C(O)=C/C(=O)c1cc(Cc2ccc(F)cc2)cn(Cc2cccc(F)c2)c1=O | 1000 nM | 
O=C(O)/C(O)=C/C(=O)c1cc(Cc2cccc(Cl)c2)cn(Cc2cccc(Cl)c2F)c1=O | 1400 nM | 
O=C(O)/C(O)=C/C(=O)c1cc(Cc2ccc(F)c(Cl)c2)cn(Cc2ccccc2F)c1=O | 2200 nM | 
O=C(O)/C(O)=C/C(=O)c1cc(Cc2ccc(F)cc2F)cn(Cc2ccccc2)c1=O | 800 nM | 
O=C(O)/C(O)=C/C(=O)c1cc(Cc2ccc(F)cc2)cn(Cc2cccc(Cl)c2)c1=O | 1200 nM | 
O=C(O)/C(O)=C/C(=O)c1cc(Cc2ccccc2)cn(Cc2ccccc2F)c1=O | 900 nM | 
O=C(O)/C(O)=C/C(=O)c1cc(Cc2cccc(Cl)c2)cn(Cc2cccc(Cl)c2)c1=O | 1100 nM | 
O=C(O)/C(O)=C/C(=O)c1cc(Cc2ccc(F)cc2F)cn(Cc2ccc(F)cc2F)c1=O | 300 nM | 
O=C(O)/C(O)=C/C(=O)c1cc(Cc2ccccc2F)cn(Cc2cccc(Cl)c2)c1=O | 700 nM | 
O=C(O)/C(O)=C/C(=O)c1cc(Cc2ccccc2)cn(Cc2ccc(F)c(Cl)c2)c1=O | 800 nM | 
O=C(O)C(=O)CC(=O)c1cccn1Cc1ccc(F)cc1 |  | EC50 [2]: 1000 nM
N#Cc1ccc(Cn2cc(Cc3ccccc3F)cc(C(=O)/C=C(\O)C(=O)O)c2=O)cc1 | 1100 nM | 
Cc1ccc(Cn2cc(Cc3ccc(F)cc3)cc(C(=O)/C=C(\O)C(=O)O)c2=O)cc1 | 1600 nM | 
O=C(O)/C(O)=C/C(=O)c1cc(Cc2ccccc2)cn(Cc2ccc(F)c(Cl)c2F)c1=O | 600 nM | 
Cc1cc(F)ccc1Cc1cc(C(=O)/C=C(\O)C(=O)O)c(=O)n(Cc2ccccc2F)c1 | 1300 nM | 
Cc1cc(F)ccc1Cc1cc(C(=O)/C=C(\O)C(=O)O)c(=O)n(Cc2ccc(F)cc2)c1 | 1000 nM | 

Structure (SMILES) | EC50 [1] | further results
Cc1ccc(Cn2cc(Cc3ccccc3F)cc(C(=O)/C=C(\O)C(=O)O)c2=O)cc1 | 700 nM | 
O=C(O)/C(O)=C/C(=O)c1cc(Cc2cccc(Cl)c2F)cn(Cc2cccc(Cl)c2F)c1=O | 2400 nM | 
O=C(O)/C(O)=C/C(=O)c1cc(Cc2ccccc2F)cn(Cc2cccc(F)c2F)c1=O | 800 nM | 
O=C(O)/C(O)=C/C(=O)c1cc(Cc2ccc(F)cc2)cn(Cc2c(F)cccc2F)c1=O | 1400 nM | 
O=C(O)/C(O)=C/C(=O)c1cc(Cc2ccc(F)cc2)cn(Cc2ccc(F)cc2)c1=O | 800 nM | 
O=C(O)/C(O)=C/C(=O)c1cc(Cc2ccccc2F)cn(Cc2ccc(F)cc2F)c1=O | 600 nM | 
O=C(O)/C(O)=C/C(=O)c1cc(Cc2ccccc2)cn(Cc2c(F)cccc2F)c1=O | 1500 nM | 
O=C(O)/C(O)=C/C(=O)c1cc(Cc2ccc(F)cc2)cn(Cc2cccc(F)c2F)c1=O | 700 nM | 
O=C(O)/C(O)=C/C(=O)c1cc(Cc2ccccc2)cn(Cc2ccc(F)cc2)c1=O | 1000 nM | 
O=C(O)/C(O)=C/C(=O)c1cc(Cc2ccccc2)cn(Cc2ccccc2)c1=O | 2100 nM | IC50 [3]: 70 nM
Cc1cccc(Cn2cc(Cc3ccc(F)cc3F)cc(C(=O)/C=C(\O)C(=O)O)c2=O)c1 | 700 nM | 
Cc1cccc(Cc2cc(C(=O)/C=C(\O)C(=O)O)c(=O)n(Cc3cccc(Cl)c3F)c2)c1 | 1400 nM | 
O=C(O)/C(O)=C/C(=O)c1cc(Cc2cccc(Cl)c2)cn(Cc2ccccc2F)c1=O | 1900 nM | 
O=C(/C=C(\O)c1nc[nH]n1)c1ccc(Cc2ccc(F)cc2)o1 [S-1360] |  | CC50 [4]: 110000 nM
O=C(O)/C(O)=C/C(=O)c1cc(Cc2ccc(F)cc2)cn(Cc2ccccc2F)c1=O | 700 nM | 
O=C(O)/C(O)=C/C(=O)c1cc(Cc2ccccc2)cn(Cc2cccc(F)c2F)c1=O | 900 nM | 
COc1ccc(Cn2cc(Cc3ccccc3)cc(C(=O)/C=C(\O)C(=O)O)c2=O)cc1 | 1800 nM | 
CC(C)OC(=O)/C(O)=C/C(=O)c1cc(Cc2ccc(F)cc2F)cn(Cc2ccccc2F)c1=O | 9 nM | IC50 [3]: > 475 nM; CC50 [5]: 135000 nM; CC90 [5]: > 200000 nM; Ratio CC50/EC50 [6]: 15000
Cc1cc(F)ccc1Cc1cc(C(=O)/C=C(\O)C(=O)O)c(=O)n(Cc2ccccc2)c1 | 1300 nM | 
O=C(O)/C(O)=C/C(=O)c1cc(Cc2ccc(F)c(Cl)c2)cn(Cc2ccc(F)cc2)c1=O | > 5000 nM | 

Structure (SMILES) | EC50 [1] | further results
O=C(O)/C(O)=C/C(=O)c1cc(Cc2cccc(Cl)c2)cn(Cc2ccc(F)cc2)c1=O | 1400 nM | 
O=C(O)/C(O)=C/C(=O)c1cc(Cc2cccc(C(=O)O)c2)cn(Cc2ccccc2)c1=O | > 5000 nM | 
Cc1cccc(Cn2cc(Cc3ccccc3F)cc(C(=O)/C=C(\O)C(=O)O)c2=O)c1 | 900 nM | 
Cc1ccc(Cn2cc(Cc3ccc(F)c(Cl)c3)cc(C(=O)/C=C(\O)C(=O)O)c2=O)cc1 | > 5000 nM | 
O=C(O)/C(O)=C/C(=O)c1cc(Cc2ccc(F)c(Cl)c2)cn(Cc2ccc(F)cc2F)c1=O | 1400 nM | 
O=C(O)/C(O)=C/C(=O)c1cc(Cc2ccccc2Cl)cn(Cc2ccc(F)cc2F)c1=O | 800 nM | 
COc1ccc(Cc2cc(C(=O)/C=C(\O)C(=O)O)c(=O)n(Cc3ccc(OC)cc3)c2)cc1 | > 5000 nM | 
O=C(O)/C(O)=C/C(=O)c1cc(Cc2ccc(F)c(Cl)c2)cn(Cc2c(F)cccc2F)c1=O | 5100 nM | 
O=C(O)/C(O)=C/C(=O)c1cc(Cc2cccc(Cl)c2)cn(Cc2ccc(F)c(Cl)c2)c1=O | 1200 nM | 
O=C(O)/C(O)=C/C(=O)c1cc(Cc2ccccc2F)cn(Cc2cccc(F)c2)c1=O | 1900 nM | 
O=C(O)/C(O)=C/C(=O)c1cc(Cc2cccc(Cl)c2F)cn(Cc2cccc(Cl)c2)c1=O | 1500 nM | 
O=C(O)/C(O)=C/C(=O)c1cc(Cc2ccc(F)cc2F)cn(Cc2ccc(F)cc2)c1=O | 600 nM | 
O=C(O)/C(O)=C/C(=O)c1cc(Cc2ccccc2)cn(Cc2cccc(F)c2)c1=O | 2000 nM | 
CC(C)OC(=O)/C(O)=C/C(=O)c1cc(Cc2ccc(F)cc2F)cn(Cc2ccc(F)cc2F)c1=O | 46 nM | 
O=C(O)/C(O)=C/C(=O)c1cc(Cc2ccccc2F)cn(Cc2ccccc2F)c1=O | 700 nM | 
O=C(O)/C(O)=C/C(=O)c1cc(Cc2ccccc2)cn(Cc2cccc(Cl)c2F)c1=O | 700 nM | 
Cc1cccc(Cn2cc(Cc3ccc(F)c(Cl)c3)cc(C(=O)/C=C(\O)C(=O)O)c2=O)c1 | 2200 nM | 
O=C(O)/C(O)=C/C(=O)c1cc(Cc2ccccc2)cn(Cc2cc(Cl)ccc2F)c1=O | 900 nM | 
O=C(O)/C(O)=C/C(=O)c1cc(Cc2cccc(Cl)c2)cn(Cc2ccc(Cl)cc2)c1=O | 2500 nM | 
